Measurements reported in PubChem BioAssay.
Calls of active or inactive are those of the source.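 How the source made its calls, unless noted: active means visual image review flags a hit and inhibition of aggregation exceeds 20%; inconclusive means visual hit but inhibition at or below 20%; inactive means no hit on visual image review.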

Key:
[1] = inhibitors of TNFa-induced NFkB p65 translocation, primary screen, imaging, HUVEC, MLSMR starter and 10KST1 sets (AID 438;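 active means inhibition above 20% together with a positive visual image hit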;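 further: compound added about 3h40 before a 20 min TNFalpha stimulation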;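 on inhibition: signal is the nuclear over cytoplasmic p65 intensity ratio per well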); conditions: HUVEC TNFa-induced p65 nuclear translocation; cell count: measured here: nuclei count (cytotoxicity indicator), at 2.08 µM; inhibition: at 2 µM, stronger effect = higher value, 0% TNFa-plus-vehicle, 100% no-TNFa wells
[2] = inhibitors of mutant huntingtin aggregation, primary screen, imaging, exon1htt(103Q)mCFP cells, high-content imaging (AID 483); conditions: exon1htt(103Q)mCFP cell line, aggregate imaging, at 2 µM; inhibition of aggregation: stronger effect = higher value; nuclei count: measured here: cell count, toxicity;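 further: compound exposure lasted 3 days before fixation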;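 on nuclei count: percent of the per-plate median nuclei count of sample wells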
[3] = inhibitors of E-selectin induction by TNFa, primary screen, imaging, HUVEC, immunofluorescence, MLSMR starter and 10KST1 sets (AID 487;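 active means visually confirmed hit in the image check and inhibition above 20%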;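 on inhibition: signal is fraction of cell area covered by stained E-selectin grains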;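 on nuclei count: 100% = median nuclei count of all wells on the same plate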); conditions: HUVEC TNFalpha-induced E-selectin immunofluorescence imaging, at 2 µM; inhibition: stronger effect = higher value; nuclei count: measured here: cell number, toxicity
[4] = molecular target: Voltage-gated potassium channel subunit beta-2 (Rattus norvegicus) (UniProt P62483); assay: KvBeta enzyme negative modulators, primary screen, biochemical, NADPH fluorescence (AID 622;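 active means fluorescence slope higher than the sample average by over 3 SD, cut at about -0.22 in these data, passing the limit was not always enough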;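 further: slope of raw intensity against log time taken from 70 to 1610 s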); conditions: recombinant KvBeta, 4-cyanobenzaldehyde reduction, at 10 µM, stronger effect = higher value
Voltage-gated potassium channel subunit beta-2 (Rattus norvegicus), sequence (P62483 whole entry, looked up): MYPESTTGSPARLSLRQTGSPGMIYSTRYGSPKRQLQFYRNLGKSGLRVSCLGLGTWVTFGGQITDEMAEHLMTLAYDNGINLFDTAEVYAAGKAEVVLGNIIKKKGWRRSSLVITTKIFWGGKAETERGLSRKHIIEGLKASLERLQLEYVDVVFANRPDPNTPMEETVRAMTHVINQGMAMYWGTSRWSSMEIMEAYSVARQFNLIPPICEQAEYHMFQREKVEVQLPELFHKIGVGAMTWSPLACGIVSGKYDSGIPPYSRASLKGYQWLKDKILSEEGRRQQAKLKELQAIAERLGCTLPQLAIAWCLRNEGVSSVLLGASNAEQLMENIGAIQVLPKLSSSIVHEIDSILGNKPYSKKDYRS

[5] = molecular target: Voltage-gated potassium channel subunit beta-2 (Rattus norvegicus) (UniProt P62483); assay: KvBeta positive modulators, primary screen, biochemical, NADPH fluorescence (AID 623;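 active means NADPH fluorescence slope more negative than the mean of all samples by about 3 SD, 99.7% confidence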;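 further: fluorescence intensity change per second fitted from 20 to 320 s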); conditions: Recombinant KvBeta, NADPH fluorescence decrease slope, 10 min; at 10 µM; stronger effect = lower value
[6] = molecular target: Muscarinic acetylcholine receptor M4 (Homo sapiens) (UniProt P08173); assay: compounds altering M4/GIRK thallium flux, either direction, primary screen, M4 allosteric agonist project, cell-based, HEK293 M4/GIRK, BTC-AM (AID 625;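 active means fluorescence slope after compound addition differing from the mean of all tested samples at 99.7% confidence, mostly higher but some lower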;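 further: thallium influx through GIRK channels coupled to M4 in HEK293 cells with BTC-AM dye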); conditions: at 10 µM, actives lie on both sides
Muscarinic acetylcholine receptor M4 (Homo sapiens), sequence (P08173 whole entry, looked up): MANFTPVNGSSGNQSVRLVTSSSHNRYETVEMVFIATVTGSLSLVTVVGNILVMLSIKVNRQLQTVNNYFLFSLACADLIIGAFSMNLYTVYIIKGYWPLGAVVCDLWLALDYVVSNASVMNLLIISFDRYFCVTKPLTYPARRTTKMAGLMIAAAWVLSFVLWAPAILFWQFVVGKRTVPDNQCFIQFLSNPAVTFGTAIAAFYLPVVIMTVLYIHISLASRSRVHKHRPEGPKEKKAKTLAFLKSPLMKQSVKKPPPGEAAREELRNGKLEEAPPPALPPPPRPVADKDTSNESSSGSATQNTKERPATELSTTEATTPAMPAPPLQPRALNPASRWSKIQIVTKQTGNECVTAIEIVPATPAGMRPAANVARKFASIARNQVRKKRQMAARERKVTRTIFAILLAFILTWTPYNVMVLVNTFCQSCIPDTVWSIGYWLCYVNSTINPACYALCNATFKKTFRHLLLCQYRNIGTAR
Outline: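 Assay system: HEK293 cells with M4 receptor and GIRK channels / Controls: carbachol and DMSO controls / Schedule: 1 h dye loading, 2 min kinetic read / Technique: kinetic fluorescence with BTC-AM dye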

[7] = inhibitors of Sendai virus-induced IRF3 signaling, primary screen, TLR/RLR signaling modifier project, cell-based, Sendai virus stimulus, luciferase, 10K MLSCN set (AID 602276;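 active means inhibition at or above 50% at 10 µM; inactive means inhibition below 50%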;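 further: firefly luciferase from ISG56 promoter only with Renilla not read in this screen; 0% = Sendai virus plus DMSO and 100% = medium plus DMSO without virus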); conditions: HEK293 RL24 IRF3 luciferase reporter, at 10 µM, stronger effect = higher value
[8] = inhibitors of poly I:C-induced TLR3 signaling, primary screen, cell-based, poly I:C stimulus, luciferase, 10K MLSCN set (AID 602277;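 active means inhibition of the reporter signal at or above 50%; inactive means inhibition below 50%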); conditions: HEK293-TLR3 RL24 IRF3 luciferase reporter, at 10 µM, stronger effect = higher value

| Compound | cell count [1] | inhibition [1] | inhibition of aggregation [2] | nuclei count [2] [%] | inhibition [3] | nuclei count [3] [%] | fluorescence slope [4] | NADPH fluorescence slope [5] | fluorescence slope [6] | inhibition [7] | inhibition [8] |
| --- | --- | --- | --- | --- | --- | --- | --- | --- | --- | --- | --- |
| Cc1ccccc1NC(=O)N1C2CCCC1CC(NC(=O)C1CC1)C2 (centres undefined) | 747 | -16.7% (inactive) | -5.1% (inactive) | 107 | 64.2% (inactive) | 94.5 | -0.361 (inactive) | 8.6e-05 (inactive) | 0.00599 (inactive) | 16.2% (inactive) | 16.2% (inactive) |
| O=C(CSc1nc2[nH]ncc2c(=O)n1-c1ccccc1Br)NCc1ccco1 | 517 | -24% (inactive) | -8.3% (inactive) | 83.4 | -15.2% (inactive) | 95 | -0.549 (inactive) | -3.1e-05 (inactive) | 0.00777 (inactive) | 22.2% (inactive) | 28.1% (inactive) |
| Cc1ccc(CCNC(=O)C2CCN(S(=O)(=O)c3cccc4nsnc34)CC2)cc1 | 644 | 5.2% (inactive) | -9.1% (inactive) | 96.4 | -129% (inactive) | 158 | -0.461 (inactive) | 0.000103 (inactive) | 0.00736 (inactive) | 0.47% (inactive) | -16.3% (inactive) |
| CCOc1ccc(-n2c(=O)cc(N3CCN(c4ccccc4)CC3)[nH]c2=O)cc1 | 542 | -4.4% (inactive) | -3.5% (inactive) | 87.1 | -40.5% (inactive) | 108 | -0.411 (inactive) | -1.6e-05 (inactive) | 0.00553 (inactive) | 12.1% (inactive) | 11.2% (inactive) |
| COc1cc(C2C3=C(CC(C)(C)CC3=O)Nc3c2c(=O)[nH]c(=O)n3Cc2ccccc2)ccc1O (centres undefined) | 271 | 15% (inactive) | -4.8% (inactive) | 104 | -45.4% (inactive) | 114 | -0.463 (inactive) | -8e-05 (inactive) | 0.00547 (inactive) | 9.34% (inactive) | 5.06% (inactive) |
| CCOc1cccc(Oc2ccc(C(F)(F)F)cn2)c1 | 664 | -8% (inactive) | -17.4% (inactive) | 120 | 8.4% (inactive) | 97.3 | -0.526 (inactive) | 1.7e-05 (inactive) | 0.00424 (inactive) | 5.91% (inactive) | 3.43% (inactive) |
| Cc1occc1C(=O)Nc1cccc2ccccc12 | 670 | 5.2% (inactive) | 16.6% (inactive) | 97.2 | -185% (inactive) | 100 | -0.546 (inactive) | 7.3e-06 (inactive) | 0.00507 (inactive) | -27.7% (inactive) | -86.3% (inactive) |
| O=C(NC1(C(F)(F)F)NC(=O)N(Cc2ccco2)C1=O)c1cccnc1 (centres undefined) | 495 | 1.8% (inactive) | 1.2% (inactive) | 104 | -26.5% (inactive) | 122 | -0.461 (inactive) | -8.5e-05 (inactive) | 0.00405 (inactive) | 9.43% (inactive) | 12.8% (inactive) |
| Cc1nc(SCC(=O)N2CCC(C(N)=O)CC2)n[nH]1 | 516 | -17.1% (inactive) | -2.4% (inactive) | 98.4 | -33.4% (inactive) | 119 | -0.581 (inactive) | -5.6e-05 (inactive) | 0.00602 (inactive) | -0.32% (inactive) | -1.6% (inactive) |
| O=C(Nc1ccccc1N1CCN(C(=O)c2ccc(Cl)cc2)CC1)c1cc2ccccc2o1 | 424 | 0% (inactive) | -5.5% (inactive) | 101 | -108% (inactive) | 104 | -0.549 (inactive) | -6.3e-06 (inactive) | 0.00626 (inactive) | 1.02% (inactive) | 17% (inactive) |
| CCOC(=O)c1c(NC(=O)Cn2c(C)nc3ccccc32)sc2c1CCC2 | 459 | -6.2% (inactive) | 15.3% (inactive) | 102 | -75.4% (inactive) | 112 | -0.552 (inactive) | -2.4e-05 (inactive) | 0.00437 (inactive) | 17.3% (inactive) | 24% (inactive) |
| O=C(NC1CCCCC1)C1CC(O)CN1C(=O)OCc1ccccc1 (centres undefined) | 819 | -4.1% (inactive) | 26.1% (inactive) | 104 | -56.4% (inactive) | 98 | -0.564 (inactive) | -7.5e-06 (inactive) | 0.00452 (inactive) | 2.76% (inactive) | 14.7% (inactive) |
| CCOC(=O)c1[nH]cc(-c2ccccc2)c1N1CCOCC1 | 398 | -3.5% (inactive) | 0.7% (inactive) | 110 | -131% (inactive) | 100 | -0.541 (inactive) | -4.5e-05 (inactive) | 0.00498 (inactive) | 4.95% (inactive) | 15.7% (inactive) |
| COC(=O)C1(C(=O)OC)Sc2ccccc2C1=O | 427 | -11.6% (inactive) | 12.5% (inactive) | 75.3 | 30.1% (inactive) | 97.1 | -0.571 (inactive) | 1.6e-05 (inactive) | 0.0074 (inactive) | 13% (inactive) | 17.2% (inactive) |
